Screens: PubChem BioAssay, Broad Institute
Cneo AK release = Cryptococcus neoformans lysis via adenylate kinase release. hit rate 0.2% among 360,000. C. neoformans lysis, adenylate kinase release luminescence, 4 h; normalised: neutral wells 0, clomiphene wells 100. AID 651654. lysis activity, % at 15 µM;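 active = mean lysis activity across replicates of at least 80%, whatever share of replicates individually reach that level; inactive = mean lysis activity below 80%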
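Material – Cryptococcus neoformans yeast cells · Quantity – 5 × 10^6 yeast cells/mL · Buffer or medium – YPD medium · Compound – single dose · Timing – 4 h static compound exposure, 37 °C, read 1 h post-reagent · Signal – adenylate kinase release luminescence · Read-out basis – lysis from increased AK signal · Benchmarks – Clomiphene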
CFTR F508del cor = correctors of CFTR F508del function in bronchial epithelial cells. activity (quench increase), % at 7.58 µM. hit rate 0.36% among 350,000. CFBE cells, YFP halide quenching; stimulated with forskolin plus potentiator P3; % fluorescence drop versus neutral controls;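 active = mean added fluorescence quench of at least 8% versus neutral control, with both replicates also reaching 8%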;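 also: cells transiently co-express mutant CFTR-F508del with the halide-sensitive YFP; corrector assay measuring rescue of mutant channel to the surface after 24 h compound exposure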
PDI turbidity = PDI (human) enzyme inhibition. PDI insulin aggregation turbidity, A650, 90 min. P07237. hit rate 0.052% among 350,000. inhibition, % at 10 µM;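 active = mean inhibition across replicates of 30% or more, whatever share of single replicates reach that level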
Target sequence (P07237 whole entry, looked up): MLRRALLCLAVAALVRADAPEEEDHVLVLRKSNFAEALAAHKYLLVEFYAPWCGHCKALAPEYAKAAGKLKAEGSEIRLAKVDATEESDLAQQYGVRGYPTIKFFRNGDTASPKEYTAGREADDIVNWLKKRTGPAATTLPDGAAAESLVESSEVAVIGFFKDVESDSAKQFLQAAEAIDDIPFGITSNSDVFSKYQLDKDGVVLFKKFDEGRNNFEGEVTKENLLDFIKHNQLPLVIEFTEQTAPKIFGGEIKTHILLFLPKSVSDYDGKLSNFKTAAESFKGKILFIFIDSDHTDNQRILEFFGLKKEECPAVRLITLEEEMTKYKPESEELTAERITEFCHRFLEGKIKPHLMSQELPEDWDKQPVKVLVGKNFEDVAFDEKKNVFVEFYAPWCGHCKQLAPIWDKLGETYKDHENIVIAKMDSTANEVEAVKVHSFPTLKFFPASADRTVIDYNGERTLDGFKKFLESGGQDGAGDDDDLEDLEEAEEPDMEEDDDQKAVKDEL
ERp5 inh = inhibitors of human ERp5. AID 651711. hit rate 0.05% among 350,000. ERp5 insulin aggregation, absorbance 650 nm, 90 min. Q15084. inhibition, % at 9.99 µM;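 active = mean replicate inhibition above about 25%, with every replicate also reaching it, limit read from the data, passing the limit was not always enough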
C2C12 statin = protects C2C12 myotubes from simvastatin toxicity. ATP luminescence, 48 h; scaled: DMSO 0, geranylgeraniol control 100. rescue of ATP level, % at 7.49 µM. hit rate 0.78% among 330,000. AID 602340;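 active = mean ATP rescue above about 67%, or every replicate alone reaching that limit, limit read from the data, passing the limit was not always enough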;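 also: myotubes were challenged with 10 µM simvastatin during compound exposure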
DENV2 CPE = DENV2-induced cell death inhibition | DENV2-infected cells, cytopathic effect rescue, plate reader | CPE inhibition, % at 9.99 µM | hit rate 1.7% among 350,000 | AID 651640; in the data active = CPE inhibition above about 20%, passing the limit was not always enough; tested in BHK-21 cells
Of the large screens only hits and unclear results are named; the others gave an inactive call. In the library only some 2.3% were active in any assay of this set; here they are far more common.

Cc1ccc(S(=O)(=O)N(C)C[C@@H]2OCCCC[C@@H](C)Oc3ccc(NS(C)(=O)=O)cc3C(=O)N([C@@H](C)CO)C[C@H]2C)cc1	DENV2 CPE 36.0 (no result: PDI turbidity, C2C12 statin)
COc1ccc(C2NC(=O)NC(C)=C2C(=O)OCc2ccccc2)cc1 (stereo not drawn)	none
CCNC(=O)Nc1ccc2c(c1)C(=O)N(C)[C@H]1CC[C@@H](CC(=O)NC3CCCCC3)O[C@H]1CO2	none (no result: PDI turbidity)
O=C(C[C@H]1CC[C@@H]2[C@H](COC[C@@H](O)CN2Cc2cc(F)ccc2F)O1)NCc1ccc(Cl)cc1	none (no result: PDI turbidity)
C[C@H]1CN([C@@H](C)CO)S(=O)(=O)c2ccc(C#Cc3cccc(F)c3)cc2O[C@@H]1CN(C)C	Cneo AK release 94 (no result: PDI turbidity)
CCOCCCNc1nc2c([nH]1)c(=O)n(C)c(=O)n2C	none (no result: CFTR F508del cor, ERp5 inh, DENV2 CPE)
Cc1ccc([C@@H]2[C@@H]3C(=O)N(C)C(=O)[C@@H]3[C@]3(C)C(=O)N(Cc4ccc(-c5ccccc5)cc4)CC(=O)N23)o1	DENV2 CPE 92
CCOC(=O)C1=C(C)N(C[C@@H]2CC[C@@H](Cc3ccc4cc(OC)ccc4c3)O2)C(=O)NC1c1ccccc1 (stereo partly drawn)	DENV2 CPE 49
COc1cc(-c2noc(C)c2C#Cc2ccccn2)cc(OC)c1OC	CFTR F508del cor 10.0
COCC(=O)N1CCC2(CC1)CN(Cc1cc(F)ccc1F)[C@H](CO)c1c2c2ccc(OC)cc2n1C	none (no result: Cneo AK release, PDI turbidity, C2C12 statin)
O=S(=O)(NC1=NCCC1)c1ccc(F)cc1	C2C12 statin 106.8 (no result: CFTR F508del cor, ERp5 inh, DENV2 CPE)
O=C(C[C@H]1C[C@@H]2c3cc(NS(=O)(=O)c4ccc(F)cc4)ccc3O[C@@H]2[C@@H](CO)O1)NCc1cc(F)ccc1F	none (no result: PDI turbidity, ERp5 inh)
COc1ccc(C2=Nn3c(nnc3-c3ccccc3F)SC2)cc1OC1CCCC1	CFTR F508del cor 13.1
Cc1ccc(-c2ccc([C@H]3[C@@H](CO)N4CCCCN(Cc5ccccn5)C[C@H]34)cc2)cc1	none (no result: PDI turbidity)
CCC(=O)N1CC2(C1)[C@@H](c1ccccc1)[C@@H](CO)N2Cc1cccc(Cl)c1	none (no result: Cneo AK release, PDI turbidity, C2C12 statin)
CCCCNC(=O)C1(C)CCN1C(=O)c1ccccc1Br (stereo not drawn)	DENV2 CPE inconclusive
OC[C@@H]1[C@@H](c2ccc(-c3ccccc3)cc2)[C@H]2CN(CCC(F)(F)F)CCCCN12	DENV2 CPE 20 (no result: PDI turbidity, C2C12 statin)
O=C(CCn1cnc2ccccc21)N/N=C/C=C/c1ccccc1	none (no result: C2C12 statin)
O=C(C[C@@H]1C[C@@H]2c3cc(NC(=O)Nc4ccc(F)cc4)ccc3O[C@@H]2[C@@H](CO)O1)NCC1CC1	Cneo AK release 86.5 (no result: PDI turbidity, ERp5 inh)
COc1ccc(C#Cc2ccc3c(c2)O[C@H](CN(C)C(C)=O)[C@@H](C)CN([C@@H](C)CO)S3(=O)=O)cc1	Cneo AK release 98, DENV2 CPE inconclusive (no result: PDI turbidity)
CC(OC(=O)c1ccc(Cl)nc1)C(=O)NC1CCCC1 (stereo not drawn)	none (no result: DENV2 CPE)
CCCN(C)C[C@@H]1Oc2cc(C3=CCCCC3)ccc2S(=O)(=O)N([C@@H](C)CO)C[C@@H]1C	none (no result: PDI turbidity)
COc1ccccc1NC(=O)N[C@H]1CC[C@@H](CCNS(=O)(=O)c2ccc(F)cc2)O[C@H]1CO	none (no result: PDI turbidity)
CC(=O)N(C)C[C@@H]1[C@H](c2ccc(-c3cccnc3)cc2)[C@H](CO)N1C(=O)C1CC1	none (no result: Cneo AK release, PDI turbidity, C2C12 statin)
Cc1noc(C)c1S(=O)(=O)Nc1cccc2c1O[C@H](CN(C)C(=O)Nc1ccc(C(F)(F)F)cc1)[C@H](C)CN([C@@H](C)CO)C2=O	ERp5 inh 63 (no result: PDI turbidity, C2C12 statin)
C[C@@H]1CCCCO[C@H](CN(C)C(=O)Nc2ccc3c(c2)OCO3)[C@@H](C)CN([C@H](C)CO)C(=O)c2cc(NS(=O)(=O)c3ccc(Cl)cc3)ccc2O1	DENV2 CPE 25.3 (no result: PDI turbidity, C2C12 statin)
CC(C)NC(=O)Nc1cccc2c1O[C@@H](CN(C)Cc1ccc(C(F)(F)F)cc1)[C@H](C)CN([C@@H](C)CO)C2=O	none (no result: Cneo AK release, PDI turbidity, ERp5 inh, C2C12 statin)
CC1CCN(C(=O)c2cc3nc(-c4ccccc4)cc(-c4ccccc4)n3n2)CC1	C2C12 statin 83.1 (no result: CFTR F508del cor, ERp5 inh, DENV2 CPE)
Cc1c(=O)n(OCc2ccccc2)c2ccccc2[n+]1[O-]	none (no result: CFTR F508del cor, ERp5 inh, DENV2 CPE)
CCCC#Cc1ccc([C@H]2[C@@H](CO)N3CCCCN(S(C)(=O)=O)C[C@H]23)cc1	DENV2 CPE inconclusive (no result: PDI turbidity)
